Bioassay records: PubChem BioAssay, several laboratories
APP 5UTR inh – APP translation inhibition; inhibition, % at 2 µM; SH-SY5Y APP 5'UTR-luciferase reporter, luminescence; 190,000 compounds, 0.82% hits;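 active = inhibition above a set limit, derived from the sample mean plus 3 SD, cut at about 45% in these data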
FLuc act counter – firefly luciferase counter-screen for stimulation assays. P08659. ATPlite luciferase biochemical, luminescence, 10 min; 0 = ATP-free wells, 1 = DMSO control. activation factor at 10 µM. 200,000 tested, under 10 active. AID 1027;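 active = luciferase activation factor, scaled between plate controls, of at least 2 with compound at 10 µM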
Target sequence (P08659 whole entry, looked up): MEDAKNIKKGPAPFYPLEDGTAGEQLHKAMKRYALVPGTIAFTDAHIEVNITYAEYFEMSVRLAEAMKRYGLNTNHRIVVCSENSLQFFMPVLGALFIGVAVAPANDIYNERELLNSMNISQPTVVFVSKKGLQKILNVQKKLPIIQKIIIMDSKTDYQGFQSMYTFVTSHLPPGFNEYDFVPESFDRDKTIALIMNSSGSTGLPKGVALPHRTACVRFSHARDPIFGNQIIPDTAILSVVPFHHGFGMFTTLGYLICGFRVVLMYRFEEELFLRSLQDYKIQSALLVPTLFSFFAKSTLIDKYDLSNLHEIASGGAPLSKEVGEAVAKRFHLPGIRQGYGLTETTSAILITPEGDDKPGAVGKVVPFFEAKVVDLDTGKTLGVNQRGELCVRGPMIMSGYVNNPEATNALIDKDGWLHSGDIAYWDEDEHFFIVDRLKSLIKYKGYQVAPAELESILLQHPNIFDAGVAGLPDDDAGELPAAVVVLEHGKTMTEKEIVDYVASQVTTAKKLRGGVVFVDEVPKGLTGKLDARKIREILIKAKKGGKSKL
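assay system = Luciferase/luciferin detection reagent, cell-free biochemical luciferase assay | also added = ATP substrate | times = 10 min post-reagent at room temperature | measured by = luminescence from luciferase reaction | measure = luciferase activation, seen as luminescence increase over controls | benchmarks = low control with PBS replacing ATP, high control enzyme plus ATP without compound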
FLuc inh counter – inhibits firefly luciferase, flagging false hits in luciferase inhibition screens | 200,000 compounds, 1.5% hits | AID 1006 | ATPLite firefly luciferase biochemical luminescence, 10 min | P08659 | inhibition, % at 10 µM;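 active = inhibition above about 50% when tested at 10 µM, limit read from the data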
APP 5'UTR act – APP 5'UTR luciferase reporter activation. SH-SY5Y APP 5'UTR luciferase reporter, luminescence; zero percent = DMSO vehicle wells. 190,000 compounds, 1% hits. activation, % at 2 µM;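 active = activation above a set limit, based on mean plus 3 SD of controls, cut at about 140% in these data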
NF-kB neuron act – raises NF-kB expression in human neuronal cells; 190,000 compounds, 1.6% hits; NF-kB reporter expression; stronger effect = higher value; fold change at 12.5 µM; in the data active = fold change above about 3.3
STAT1 act – STAT1 signaling activation. NIH 3T3 STAT1-luciferase reporter, IFN-gamma, luminescence; 100% = IFN-gamma alone, no compound. activation (% of control), % at 5.5 µM. 200,000 compounds, 2.6% hits;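 active = activation above the screen-wide mean activation plus 3 SD, cut at about 130% in these data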
Of the large screens only hits and unclear results are named; the others gave an inactive call. An excerpt weighted towards active compounds, which were near 4.8% of everything screened.

Cc1cc2ncc(-c3ccc(Cl)cc3)cn2n1	FLuc inh counter 56, APP 5'UTR act 188, NF-kB neuron act 4.9, STAT1 act 136
C/C(=N\NC(=O)c1ccc(=O)[nH]n1)c1cccnc1	none
CCCC(=O)Nc1nc2ccc(S(=O)(=O)N3CCCCC3)cc2s1	APP 5UTR inh 79
CCCCOC(=O)N/N=C/C=C/c1ccccc1	none
COc1ccc(C(=O)/C=C2/c3ccccc3CC(C)(C)N2C)cc1OC	none (no result: APP 5UTR inh, APP 5'UTR act)
CCC1=Nc2cc(C(=O)O)ccc2Sc2ccccc21	none
Cc1ccccc1N=Nc1ccc(O)c2ncccc12	APP 5UTR inh 77
CCc1cc2c(=O)n(Cc3ccco3)c(SCc3c(C)noc3C)nc2s1	APP 5UTR inh 50.3
CCOC(=O)C(C)N1C(=O)S/C(=C/c2cc(C)n(-c3ccncc3)c2C)C1=O (stereo not given)	none
Cc1ccccc1OCC(=O)Nc1cccc(C(=O)O)c1	APP 5UTR inh 68.3, FLuc inh counter 59.3, NF-kB neuron act 8.97
CC(C)NC(=O)CSc1nc(N)c(NC(=O)c2ccco2)c(=O)[nH]1	none
CC(C)Cc1cc(C(=O)N2CCCC(CCC(=O)N(C)CCc3ccccn3)C2)no1 (stereo not given)	none
CCOc1ccc(-c2nnc(-c3ccco3)o2)cc1OCC	none
O=C(CSc1nnc(NC(=O)c2ccco2)s1)Nc1ccc2c(c1)OCCO2	FLuc inh counter 55
CCCCN1/C(=C/c2ccc3ccccc3[n+]2CC)Sc2ccccc21	none
CCOC(=O)CC(=O)CSc1nc2c(cc1C#N)CCCCC2	NF-kB neuron act 4.6, STAT1 act 141
CC(C)(C)c1csc(NC(=O)c2ccc(Cl)s2)n1	NF-kB neuron act 3.6, STAT1 act 137
COc1ccc(-c2nn(-c3ccccc3)cc2C(=O)NC(=S)NNC(=O)c2ccncc2)cc1	APP 5UTR inh 50
O=c1c2ccccc2cnn1Cc1n[nH]c(=S)n1-c1ccccc1	none
Cc1ccc(NCCC(=O)c2cccs2)cc1	STAT1 act 150
OCCC1CN(Cc2cccn2-c2cccnc2)CCN1C1CCCCC1 (stereo not given)	none (no result: NF-kB neuron act)
COc1ccc(NC2=NC(=S)N(c3ccccc3C)C23CCCCC3)cc1	none
Cn1[nH]c(C(F)(F)F)c(C=Nc2ccc(Cl)cc2)c1=O	APP 5'UTR act 182
C/C(=N\Nc1cccc([N+](=O)[O-])c1)c1ccccc1O	STAT1 act 135
CCOC(=O)c1c(-c2ccccc2)csc1NC(=O)c1cc(S(=O)(=O)N2CCOCC2)ccc1C	none
CC(C)CN(C)Cc1c(C(=O)N2CCc3ccccc3C2)nc2ccc(Cl)cn12	NF-kB neuron act 5.06
O=C(Nc1ccc(OC(F)(F)F)cc1)c1ccc2nccnc2c1	none
CCOc1ccc(C2=Nn3c(nnc3-c3ccccc3OC)SC2)cc1	APP 5UTR inh 94.9
Cc1ccc(-n2nnnc2SCC(=O)N(CC(C)C)c2c(N)n(CC(C)C)c(=O)[nH]c2=O)cc1	none
CCC(=O)c1ccc(OCC(=O)OCC(=O)Nc2sccc2C(N)=O)cc1	none
CCN(Cc1ccccc1)C(c1cc2ccc(C)cc2[nH]c1=O)c1nnnn1CCOC (stereo not given)	none
CNc1nc(-c2ccc3c(c2)CCN3C(=O)c2ccc(F)cc2)cs1	none
Oc1ccc(Br)cc1-c1cc(-c2ccccc2)n[nH]1	none
O=C(NCCCc1ccccc1)c1cnc2n(c1=O)CCS2	STAT1 act 139
CCOc1ccc2nnc(-c3ccc(Br)cc3)n2n1	none
CCCNC(=S)N1CCN(CC)CC1	none (no result: APP 5UTR inh, APP 5'UTR act)
CCc1ccc(NC(=O)c2onc(C)c2Cl)cc1	APP 5'UTR act 135.4, NF-kB neuron act 6, STAT1 act 143.0
O=C(CSc1nc2ccccc2c(=O)n1NC(=O)c1ccccc1)c1ccc(Cl)cc1	APP 5'UTR act 158
CN(C(=O)COC(=O)/C=C/c1ccc(S(=O)(=O)N2CCc3ccccc32)cc1)C1CCS(=O)(=O)C1 (stereo not given)	none
CCc1ccc(N2CC(C(=O)Nc3cc(C)on3)CC2=O)cc1 (stereo not given)	none
O=C(c1cccs1)N1CCc2ccccc21	STAT1 act 139
CCn1ncc(NC(=S)Nc2ccc3c(c2)OCO3)c1C(N)=O	none
CC(=O)c1cccc(NC(=O)c2ccc(OC3CSC3)cc2)c1	none
COc1ccc(-c2nnc(-c3ccc(OCC(C)C)cc3)o2)cc1	none
c1ccc(CCNc2nc(-c3cccnc3)cs2)cc1	STAT1 act 133
Cc1c(NC(=O)COC(=O)c2cc(-c3ccc(-c4ccccc4)cc3)nc3ccccc23)c(=O)n(-c2ccccc2)n1C	FLuc inh counter 85, NF-kB neuron act 4.1, STAT1 act 146
Cc1nn2c(-c3ccncc3)ccnc2c1Cl	none
CCCn1c(C)cc(C(=O)COc2ccc(-c3nnco3)cc2)c1C	none
CN(C)/C=C/C(=O)c1cnc(-c2ccccn2)s1	STAT1 act 129
O=C(c1ccccc1)c1cc([N+](=O)[O-])ccc1N1CCCC1	none
COC(=O)Cn1c(=NC(=O)CSC(C)=O)sc2ccccc21	none
CC(C)n1cnc2cc(NCc3ccco3)ccc21	FLuc inh counter 58
CCOC(=O)C[N+]1(C)CCN(C(C)=O)CC1	none
CC(C)CCn1cnc2c(sc3nc4c(cc32)CSC(C)(C)C4)c1=O	APP 5'UTR act 231
Cc1ccc(/C=C2/C(=O)c3ccc(C(=O)O)cc3C2=O)o1	none
Nc1cc(Cl)nc(N/N=C/c2c(O)ccc3ccccc23)n1	NF-kB neuron act 4.41
COC(=O)COc1cccc(NC(=O)c2ccc(C)cc2)c1	none
CC(C)c1nnc(NC(=O)C2CCCN2C(=O)Nc2ccccc2[N+](=O)[O-])s1 (stereo not given)	none
Cn1c(-c2ccc(N)cc2)nc2ccccc21	none
O=C(COc1ccccc1Cl)Nc1ccc2c(c1)OCCO2	APP 5'UTR act 190
C=CCNC(=O)/C=C/c1cccs1	none
O=c1[nH]c(=O)n(-c2ccc(F)cc2)c2c1C(C(F)(F)F)(C(F)(F)F)N=C(c1ccc(F)cc1)N2	none
COc1ccc(C(=O)Nc2cccc(C)c2)cc1	FLuc inh counter 77, APP 5'UTR act 142, NF-kB neuron act 6, STAT1 act 138
Cc1ccc(C)c(NC(=S)Nc2ncccc2C)c1	STAT1 act 131.5
CCc1cc(C(=O)NNC(=S)Nc2ccccc2C)cs1	NF-kB neuron act 4.28
O=C(Nc1cccc(-c2cn3cccnc3n2)c1)c1ccc(Br)o1	APP 5UTR inh 54
Cc1ccc(S(=O)(=O)Nc2ccccc2CNC2CCCCC2)cc1	none
CCC(=O)N1CCc2cc(S(=O)(=O)NCCCN3CCN(Cc4ccccc4)CC3)ccc21	none
Cc1ccc(NC(=O)c2cc(N3C(=O)C=CC3=O)ccc2Cl)cc1C	APP 5UTR inh 45.3
COc1ccc2c(c1)OC/C(=C/c1cccs1)C2=O	FLuc inh counter 87, NF-kB neuron act 6.9, STAT1 act 147
Cc1cc(=O)n2[nH]c(=O)c(N=Nc3ccccc3)c2[nH]1	none
